Measurements published in ChEMBL document CHEMBL1134836, “Design, synthesis, and biological evaluation of a series of lavendustin A analogues that inhibit EGFR and Syk tyrosine kinases, as well as tubulin polymerization” (J Med Chem, 2001).
pIC50: −log10 of the molar value.

Key:
[1] = target: Tyrosine-protein kinase SYK (Homo sapiens, UniProt P43405); experiment: In vitro inhibition of Syk protein tyrosine kinase; assay type: functional
In short: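 Full-length GST-Syk from baculovirus-infected Sf9 cell lysates, held on glutathione-agarose. Stopped with 10 mM EDTA, beads washed, read by scintillation counting. IC50 determined graphically against DMSO control.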

[2] = target: Epidermal growth factor receptor (Mus musculus, UniProt Q01279); experiment: Inhibition of epidermal growth factor receptor phosphorylation in BaF3 mouse lymphoid cells.; assay type: cell-based
Epidermal growth factor receptor, sequence (Q01279 whole entry): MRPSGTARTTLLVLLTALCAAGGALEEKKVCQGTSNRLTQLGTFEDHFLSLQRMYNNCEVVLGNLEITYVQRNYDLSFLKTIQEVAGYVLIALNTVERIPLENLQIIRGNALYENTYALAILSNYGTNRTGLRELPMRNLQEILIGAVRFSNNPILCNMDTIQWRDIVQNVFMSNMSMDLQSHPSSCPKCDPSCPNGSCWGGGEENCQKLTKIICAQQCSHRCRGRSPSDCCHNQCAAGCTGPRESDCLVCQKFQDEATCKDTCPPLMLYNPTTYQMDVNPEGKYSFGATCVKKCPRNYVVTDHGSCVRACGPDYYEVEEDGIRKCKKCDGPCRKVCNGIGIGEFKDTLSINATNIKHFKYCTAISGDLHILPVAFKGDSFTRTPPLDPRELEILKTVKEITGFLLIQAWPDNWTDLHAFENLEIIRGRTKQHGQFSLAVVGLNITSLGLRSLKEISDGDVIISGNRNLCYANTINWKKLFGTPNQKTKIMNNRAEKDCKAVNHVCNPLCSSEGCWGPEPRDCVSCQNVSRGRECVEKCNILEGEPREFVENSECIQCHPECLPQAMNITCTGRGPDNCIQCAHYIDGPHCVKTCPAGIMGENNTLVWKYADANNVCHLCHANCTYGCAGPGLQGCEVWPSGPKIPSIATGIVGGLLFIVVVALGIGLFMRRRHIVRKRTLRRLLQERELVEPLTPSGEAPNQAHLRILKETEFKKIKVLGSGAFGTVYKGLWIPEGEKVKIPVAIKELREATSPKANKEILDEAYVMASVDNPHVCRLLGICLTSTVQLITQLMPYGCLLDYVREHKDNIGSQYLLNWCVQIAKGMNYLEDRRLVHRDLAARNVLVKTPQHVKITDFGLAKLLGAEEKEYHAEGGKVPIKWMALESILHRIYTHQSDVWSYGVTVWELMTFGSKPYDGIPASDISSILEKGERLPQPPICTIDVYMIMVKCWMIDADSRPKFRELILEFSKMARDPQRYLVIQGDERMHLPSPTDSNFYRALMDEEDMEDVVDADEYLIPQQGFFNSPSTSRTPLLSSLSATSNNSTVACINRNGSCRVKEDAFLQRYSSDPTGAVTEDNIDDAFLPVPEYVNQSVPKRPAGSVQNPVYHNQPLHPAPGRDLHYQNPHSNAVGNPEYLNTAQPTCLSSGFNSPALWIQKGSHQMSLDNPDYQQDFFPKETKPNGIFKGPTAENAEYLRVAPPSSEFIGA
In short: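 BaF3/EGFR cells serum-starved 24 h, then about 10^7 cells/mL treated 2 h at 37 °C with inhibitor at 3-5 concentrations. Chilled 20 min, then given EGF 100 ng/mL for 7 min on ice. Lysates precipitated on concanavalin A beads, run on SDS/PAGE, and immunoblotted with antiphosphotyrosine using ECL detection.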

[3] = tested on: Cancer cell lines; experiment: Mean graph mid point (MGM) for growth inhibition of all human cancer cell lines successfully tested; assay type: functional
[4] = tested on: MDA-MB-435; experiment: In vitro cytotoxicity against human breast MDA-MB-435 cells.; assay type: functional
[5] = tested on: UACC-62; experiment: In vitro cytotoxicity against human melanoma UACC-62 cells.; assay type: functional
[6] = tested on: SF-539; experiment: In vitro cytotoxicity against human CNS SF-539 cells.; assay type: functional
[7] = tested on: DU-145; experiment: In vitro cytotoxicity against human prostate DU-145 cells.; assay type: functional
[8] = tested on: HCT-116; experiment: In vitro cytotoxicity against human colon HCT116 cell culture.; assay type: functional
[9] = tested on: MCF-10A; experiment: Inhibition of DNA synthesis in MCF-10A cells.; assay type: functional, cell-based; details: Homo sapiens
In short: (§1)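 Cells seeded at 10^5/well and grown 24 h at 37 °C, then given inhibitor in DMSO at 3-5 concentrations, 3-4 wells each, for 48 h. [3H]thymidine pulse for 2 h. TCA-precipitated label solubilized in perchloric acid and counted.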

[10] = target: Tubulin beta chain (Bos taurus, UniProt Q6B856); experiment: Inhibition of bovine tubulin polymerization
Tubulin beta chain, sequence (Q6B856 whole entry): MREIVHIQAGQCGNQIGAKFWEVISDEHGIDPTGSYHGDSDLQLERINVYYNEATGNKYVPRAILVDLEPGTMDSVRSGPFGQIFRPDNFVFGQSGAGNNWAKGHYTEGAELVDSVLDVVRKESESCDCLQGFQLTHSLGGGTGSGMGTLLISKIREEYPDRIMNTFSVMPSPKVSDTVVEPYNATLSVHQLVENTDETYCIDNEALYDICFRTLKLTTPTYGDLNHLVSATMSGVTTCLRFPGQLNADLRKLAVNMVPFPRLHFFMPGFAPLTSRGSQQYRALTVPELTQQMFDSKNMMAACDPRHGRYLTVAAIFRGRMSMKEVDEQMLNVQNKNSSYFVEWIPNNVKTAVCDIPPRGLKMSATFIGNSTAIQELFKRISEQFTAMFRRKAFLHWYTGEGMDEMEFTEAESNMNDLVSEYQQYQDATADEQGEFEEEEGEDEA
In short: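 Electrophoretically homogeneous bovine brain tubulin. Polymerization followed spectrophotometrically with a temperature jump from 2-4 °C to 30 °C.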

[11] = tested on: HOP-62; experiment: In vitro cytotoxicity against human lung HOP-62 cells.; assay type: functional
[12] = tested on: OVCAR-3; experiment: In vitro cytotoxicity against human ovarian OVCAR-3 cells.; assay type: functional
[13] = tested on: MCF7; experiment: Inhibition of DNA synthesis in MCF-7 cells.; assay type: functional, cell-based; details: Homo sapiens; in short: as §1
[14] = tested on: SN12C; experiment: In vitro cytotoxicity against human renal SN12C cells.; assay type: functional
[15] = tested on: CCRF-CEM; experiment: Cytotoxic effect on human leukemia CCRF-CEM cells; assay type: functional
[16] = target: Tubulin beta chain (Bos taurus) (UniProt Q6B856); experiment: Percentage inhibition of binding of [3H]colchicine to tubulin at 50 uM
Tubulin beta chain (Bos taurus), sequence (Q6B856 whole entry): as above

[17] = tested on: cancer cell lines (55); experiment: Mean graph midpoint (MGM) for growth inhibition of all human cancer cell lines (55); assay type: functional
[18] = target: Tubulin beta chain (Bos taurus) (UniProt Q6B856); details: 5 uM

SMILES	pIC50 [1]	pIC50 [2]	pIC50 [10]	pIC50 [13]	Inhibition [16] [%]	Inhibition [18] [%]	MGM [3] [µM]	GI50 [4] [µM]	GI50 [5] [µM]	GI50 [6] [µM]	GI50 [7] [µM]	GI50 [8] [µM]	pIC50 [9]	GI50 [11] [µM]	GI50 [12] [µM]	GI50 [14] [µM]	GI50 [15] [µM]	MGM [17] [µM]
O=C(NCCc1ccccc1)c1ccc(NCc2cc(O)ccc2O)cc1	5.30	< 3.70	5.31	5.52			6.4	5.1	9.4	8.5	14	7.4	5.15	13	2.7	7.4	0.59	
CC(C)CCCC(C)[C@H]1CC[C@H]2[C@@H]3CCC4C[C@@H](NC(=O)c5cc(NCc6cc(O)ccc6O)ccc5O)CC[C@]4(C)[C@H]3CC[C@]12C (stereo partly specified)			< 4.40	< 4.30														>100
CCCCCCCCCCCCNC(=O)c1cc(NCc2cc(O)ccc2O)ccc1O	4.30	4.46	< 4.40	6.00			2.7	3.2	3.2	20	11	2.1	5.52	3.8	1.9	2.6	0.34	
O=C(NCCCc1ccccc1)c1ccc(NCc2cc(O)ccc2O)cc1	4.46	4.48	5.24	6.40			5.3	5.8	7.9	3.4	13	6.4	5.52	16	3	3.2	0.83	
O=C(NC1CCc2ccccc2C1)c1cc(NCc2cc(O)ccc2O)ccc1O (stereo unspecified)	5.10	5.40	5.28	5.00			11.2	9.2	14	2.7	17	16	5.22	17	7.9	18	1.4	
COc1ccc(/C=C\c2cc(OC)c(OC)c(OC)c2)cc1O						98												
O=C(NCc1ccccc1)c1ccc(NCc2cc(O)ccc2O)cc1	4.74	< 4.00		4.80			8.8	12	12	9.7	15	10	4.47	20	6.8	9.7	2.7	
O=C(NCCc1ccccc1)c1cccc(NCc2cc(O)ccc2O)c1	< 4.00	3.30	5.16	5.30			12.1	15	13	15	17	16	5.22	3.8	2.8	13	4.4	
O=C(NCCN1CCOCC1)c1cc(NCc2cc(O)ccc2O)ccc1O	5.82	< 4.30	5.68	4.85	34		19.5	13	17	19	17	20	4.80		87	22	1.8	

Now from value to molecule, other results behind:

pIC50 [1]	pIC50 [2]	pIC50 [10]	pIC50 [13]	Inhibition [16] [%]	Inhibition [18] [%]	SMILES	MGM [3] [µM]	GI50 [4] [µM]	GI50 [5] [µM]	GI50 [6] [µM]	GI50 [7] [µM]	GI50 [8] [µM]	pIC50 [9]	GI50 [11] [µM]	GI50 [12] [µM]	GI50 [14] [µM]	GI50 [15] [µM]	MGM [17] [µM]
4.60	4.34	5.49	4.89			O=C(NCCc1ccc(Cl)cc1)c1cc(NCc2cc(O)ccc2O)ccc1O	10	20	13	8.4	16	15	5.05	17	5.9	9.8	1.6	
4.60	5.10	5.49	4.77			O=C(NCc1ccccc1)c1cc(NCc2cc(O)ccc2O)ccc1O	15.5	30	15	21	16	17	4.77	23	21	12	3.2	
	4.85	5.44	4.96	45		CCCCCCNC(=O)c1cc(NCc2cc(O)ccc2O)ccc1O	8.7	15	12	2.3	15	17	4.85	19	4	6.1	0.56	
5.30	5.00	5.44	5.05			O=C(NCCc1ccccc1)c1cc(NCc2cc(O)ccc2O)ccc1O	14.8	19	14	17	16	18	4.96	20	7.7	18	2.7	
5.30	3.52	5.35	4.80			O=C(NCCc1ccc(O)cc1)c1cc(NCc2cc(O)ccc2O)ccc1O	20.4	23	18	2.5	17	16	4.82	2.5	62	19		
4.55	6.00	5.30	5.70			O=C(NCCCc1ccccc1)c1cc(NCc2cc(O)ccc2O)ccc1O	13.2	18	14	16	8.4	24	5.70	22	6.5	15	2.4	
	4.82	5.44	4.96			O=C(NCCc1ccccn1)c1cc(NCc2cc(O)ccc2O)ccc1O	16	13	17	29	17	17	5.15	20	17	19	1	
4.35	4.46	5.38	5.15			O=C(NCCc1ccc(Br)cc1)c1cc(NCc2cc(O)ccc2O)ccc1O	7.6	10	8.6	15.8	16	7.6	5.22	18	4.2	6.3		
5.30	5.40	5.40	4.92	38		O=C(NCCc1ccc(F)cc1)c1cc(NCc2cc(O)ccc2O)ccc1O	0.35	13	7.8	9.2	18	9.2	5.00	12	11	7.7	0.29	
4.30	< 4.00	5.38	4.85			COc1ccc(CCNC(=O)c2cc(NCc3cc(O)ccc3O)ccc2O)cc1	15.4	16	14	16	21	23	4.96	12	5.5	72	3.2	
